According to ChEMBL document CHEMBL2321808, “Synthesis and preliminary evaluation in tumor bearing mice of new (18)F-labeled arylsulfone matrix metalloproteinase inhibitors as tracers for positron emission tomography” (J Med Chem, 2013):
Activity calls are given as the source filed them. The rule behind the calls is not given here.

Tests used:
[1] = target: Collagenase 3 (Homo sapiens, UniProt P45452); test: Inhibition of MMP-13 (unknown origin) using Mca-Lys-Pro-Leu-Gly-Leu-Dap(Dnp)-Ala-Arg-NH2 as substrate after 4 hrs by fluorometric assay
Summary of the method: (§1)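 Fluorogenic substrate added at 2 μM final. Fluorescence (ex 325/em 395 nm) read every 15 s for 20 min. Run in triplicate. IC50 from vi/v0 = 1/(1 + [I]/IC50); Ki also derived.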

[2] = target: 72 kDa type IV collagenase (Homo sapiens, UniProt P08253); test: Inhibition of MMP-2 (unknown origin) using Mca-Lys-Pro-Leu-Gly-Leu-Dap(Dnp)-Ala-Arg-NH2 as substrate after 4 hrs by fluorometric assay; summary of the method: as §1
[3] = target: Matrix metalloproteinase-9 (Homo sapiens, UniProt P14780); test: Inhibition of MMP-9 (unknown origin) using Mca-Lys-Pro-Leu-Gly-Leu-Dap(Dnp)-Ala-Arg-NH2 as substrate after 4 hrs by fluorometric assay; summary of the method: as §1
[4] = target: T1, Interstitial collagenase (Homo sapiens, UniProt P03956); test: Inhibition of MMP-1 (unknown origin) using Mca-Lys-Pro-Leu-Gly-Leu-Dap(Dnp)-Ala-Arg-NH2 as substrate after 4 hrs by fluorometric assay; summary of the method: as §1
T1 sequence (P03956 whole entry): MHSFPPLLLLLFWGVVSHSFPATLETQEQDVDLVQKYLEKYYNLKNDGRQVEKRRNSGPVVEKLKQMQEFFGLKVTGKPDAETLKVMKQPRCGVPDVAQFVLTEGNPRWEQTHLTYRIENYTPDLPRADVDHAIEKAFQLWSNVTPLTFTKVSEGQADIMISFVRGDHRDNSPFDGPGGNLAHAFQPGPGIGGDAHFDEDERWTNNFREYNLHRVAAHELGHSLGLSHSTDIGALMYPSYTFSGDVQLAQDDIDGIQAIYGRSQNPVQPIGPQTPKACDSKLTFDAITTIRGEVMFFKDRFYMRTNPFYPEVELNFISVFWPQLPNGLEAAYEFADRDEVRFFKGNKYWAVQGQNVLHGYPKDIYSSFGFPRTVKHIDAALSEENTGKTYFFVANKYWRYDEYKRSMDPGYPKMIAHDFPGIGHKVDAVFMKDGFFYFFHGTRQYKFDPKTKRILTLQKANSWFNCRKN

[5] = target: Stromelysin-1 (Homo sapiens, UniProt P08254); test: Inhibition of MMP-3 (unknown origin) using Mca-Arg-Pro-Lys-Pro-Val-Glu-Nva-Trp-Arg-Lys-(Dnp)-NH2 as substrate after 4 hrs by fluorometric assay; summary of the method: as §1
[6] = target: Macrophage metalloelastase (Homo sapiens, UniProt P39900); test: Inhibition of MMP-12 (unknown origin) using Mca-Lys-Pro-Leu-Gly-Leu-Dap(Dnp)-Ala-Arg-NH2 as substrate after 4 hrs by fluorometric assay; summary of the method: as §1
[7] = target: Albumin (Homo sapiens, UniProt P02768); test: Binding affinity to human serum albumin by 19F NMR titration assay; assay type: ADME
Summary of the method: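 19F NMR at 310.0 K; ligand at 1.0 mM final (dissolved in DMSO, brought to volume with PBS pH 7.4 containing 10% D2O), TFA as chemical-shift reference. Fatty-acid-free human serum albumin added stepwise (0.36 mM aliquots in PBS or solid) up to protein:ligand 3:1; scans raised from 64 to 16 384 along the titration.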

[8] = target: Matrix metalloproteinase-14 (Homo sapiens, UniProt P50281); test: Inhibition of human recombinant MMP-14 catalytic domain using Mca-Lys-Pro-Leu-Gly-Leu-Dap(Dnp)-Ala-Arg-NH2 as substrate after 4 hrs by fluorometric assay; summary of the method: as §1
[9] = tested on: Mus musculus; test: Biodistribution in CD1 nude mouse small intestine at 7.4 MBq, iv after 10 mins by PET imaging analysis; assay type: ADME, organism-based; details: in vivo
Summary of the method: (§2)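 Healthy CD1 nude mice, 6–8 weeks old (n = 2–3 per tracer), under isoflurane anesthesia. Tracer given by tail-vein catheter, ~7.4 MBq in 0.15–0.30 mL PBS. Dynamic PET from injection to 2.5 h. Organ ROIs drawn and counts calibrated against an [18F]fluoride phantom. Uptake decay-corrected and expressed as %ID/g.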

[10] = tested on: Liver; test: Biodistribution in CD1 nude mouse liver at 7.4 MBq, iv after 45 mins by PET imaging analysis; assay type: ADME, organism-based; details: in vivo, 0.75 h
Summary of the method: (§3)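 Healthy CD1 nude mice, 6–8 weeks, 2–3 per tracer, anesthetized with isoflurane. Tail-vein injection via catheter in PBS, with residual syringe dose checked. Dynamic PET from injection to 2.5 h, 3D EM reconstruction, no attenuation or scatter correction, phantom-calibrated. Manual ROIs on organs; decay-corrected uptake expressed as % ID/g.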

[11] = tested on: Liver; test: Biodistribution in CD1 nude mouse liver at 7.4 MBq, iv after 10 mins by PET imaging analysis; assay type: ADME, organism-based; details: in vivo; summary of the method: as §2
[12] = tested on: Mus musculus; test: Biodistribution in CD1 nude mouse small intestine at 7.4 MBq, iv after 140 mins by PET imaging analysis; assay type: ADME, organism-based; details: in vivo; summary of the method: as §3
[13] = Drug uptake in small tumor in CD1 nude mouse xenografted with human U87MG cells assessed as uniform distribution at 7.4 MBq after 100 mins by PET imaging analysis; assay type: ADME, Neoplasm, U-87MG ATCC; details: in vivo
[14] = Drug uptake in tumor in […] CD1 nude mouse xenografted with human U87MG cells after 10 mins by PET imaging analysis; assay type: ADME, organism-based, Neoplasm, U-87MG ATCC; details: read-out: Drug uptake
[15] = Drug uptake in tumor in […] CD1 nude mouse xenografted with human U87MG cells after 100 mins by PET imaging analysis; assay type: ADME, organism-based, Neoplasm, U-87MG ATCC; details: in vivo
[16] = Drug uptake in large tumor in CD1 nude mouse xenografted with human U87MG cells assessed as accumulation within the rim at 7.4 MBq after 100 mins by PET imaging analysis; assay type: ADME, Neoplasm, U-87MG ATCC; details: in vivo
[17] = Drug uptake in tumor in CD1 nude mouse xenografted with human U87MG cells at 7.4 MBq after 100 mins by PET imaging analysis; assay type: ADME, Neoplasm, U-87MG ATCC; details: in vivo
[18] = tested on: Mus musculus; test: In vivo inhibition of MMP in CD1 nude mouse xenografted with human U87MG cells at 7.4 MBq after 100 mins by PET imaging analysis in presence of ilomastat; assay type: functional, organism-based; set-up: dose or concentration left out as unconfirmed; details: U-87MG ATCC, tested as the 18F-labelled form
Summary of the method: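 U-87 MG xenografted female CD1 nude mice received ilomastat i.p. at 40–160 mg/kg, 30 min before iv tracer (~7.4 MBq). Static 30-min PET acquired 100 min post-injection. %ID/g measured over whole tumor, rim and core.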

[19] = tested on: Mus musculus; test: In vivo binding affinity to MMP-2 in human U87MG tumor xenografted in mouse assessed as MMP-2 level after 12 hrs by PET scanning followed by gelatin zymography; assay type: functional, organism-based; details: tested as the 18F-labelled form
Summary of the method: (§4)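 Xenograft tumors excised within 12 h after PET, frozen at −80 °C, ground, and lysed in 1% Triton X-100. Supernatant run on 10% SDS-PAGE containing 0.1% gelatin. Gel renatured in 2.5% Triton X-100, then developed 24 h at 37 °C in 50 mM Tris-HCl pH 7.4, 10 mM CaCl2, 0.5 μM ZnCl2, and stained with Coomassie. MMP-2 read at 72 kDa, MMP-9 at 92 kDa.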

[20] = tested on: Mus musculus; test: In vivo binding affinity to MMP-9 in human U87MG tumor xenografted in mouse assessed as MMP-9 level after 12 hrs by PET scanning followed by gelatin zymography; assay type: functional, organism-based; details: tested as the 18F-labelled form; summary of the method: as §4
[21] = Drug uptake in large tumor in CD1 nude mouse xenografted with human U87MG cells assessed as accumulation within the rim at 7.4 MBq after 45 mins by PET imaging analysis; assay type: ADME, Neoplasm, U-87MG ATCC; details: in vivo, 0.75 h
[22] = Drug uptake in tumor in CD1 nude mouse xenografted with human U87MG cells at 7.4 MBq after 45 mins by PET imaging analysis; assay type: ADME, Neoplasm, U-87MG ATCC; details: in vivo, 0.75 h
[23] = Drug uptake in small tumor in CD1 nude mouse xenografted with human U87MG cells assessed as uniform distribution at 7.4 MBq after 45 mins by PET imaging analysis; assay type: ADME, Neoplasm, U-87MG ATCC; details: in vivo, 0.75 h

Chain of Matrix metalloproteinase-9 (P14780 whole entry): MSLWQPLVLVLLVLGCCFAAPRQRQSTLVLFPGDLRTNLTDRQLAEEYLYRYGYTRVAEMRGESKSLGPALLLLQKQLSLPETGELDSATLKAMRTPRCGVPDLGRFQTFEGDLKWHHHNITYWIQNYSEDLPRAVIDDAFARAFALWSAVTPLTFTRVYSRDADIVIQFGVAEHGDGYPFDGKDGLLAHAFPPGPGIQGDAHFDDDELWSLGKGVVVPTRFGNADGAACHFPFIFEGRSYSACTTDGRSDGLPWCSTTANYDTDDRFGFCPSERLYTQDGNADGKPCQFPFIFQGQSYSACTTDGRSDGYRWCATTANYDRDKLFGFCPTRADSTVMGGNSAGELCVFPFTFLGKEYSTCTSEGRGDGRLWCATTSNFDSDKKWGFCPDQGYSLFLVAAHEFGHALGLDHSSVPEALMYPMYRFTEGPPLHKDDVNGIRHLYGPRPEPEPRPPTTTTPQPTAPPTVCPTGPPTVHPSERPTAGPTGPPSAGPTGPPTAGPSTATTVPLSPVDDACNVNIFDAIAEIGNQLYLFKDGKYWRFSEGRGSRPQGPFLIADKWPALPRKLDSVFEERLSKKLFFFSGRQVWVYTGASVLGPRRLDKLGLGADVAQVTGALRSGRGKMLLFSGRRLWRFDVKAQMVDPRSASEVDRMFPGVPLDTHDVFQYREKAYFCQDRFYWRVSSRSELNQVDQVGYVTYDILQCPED
Chain of 72 kDa type IV collagenase (P08253 whole entry): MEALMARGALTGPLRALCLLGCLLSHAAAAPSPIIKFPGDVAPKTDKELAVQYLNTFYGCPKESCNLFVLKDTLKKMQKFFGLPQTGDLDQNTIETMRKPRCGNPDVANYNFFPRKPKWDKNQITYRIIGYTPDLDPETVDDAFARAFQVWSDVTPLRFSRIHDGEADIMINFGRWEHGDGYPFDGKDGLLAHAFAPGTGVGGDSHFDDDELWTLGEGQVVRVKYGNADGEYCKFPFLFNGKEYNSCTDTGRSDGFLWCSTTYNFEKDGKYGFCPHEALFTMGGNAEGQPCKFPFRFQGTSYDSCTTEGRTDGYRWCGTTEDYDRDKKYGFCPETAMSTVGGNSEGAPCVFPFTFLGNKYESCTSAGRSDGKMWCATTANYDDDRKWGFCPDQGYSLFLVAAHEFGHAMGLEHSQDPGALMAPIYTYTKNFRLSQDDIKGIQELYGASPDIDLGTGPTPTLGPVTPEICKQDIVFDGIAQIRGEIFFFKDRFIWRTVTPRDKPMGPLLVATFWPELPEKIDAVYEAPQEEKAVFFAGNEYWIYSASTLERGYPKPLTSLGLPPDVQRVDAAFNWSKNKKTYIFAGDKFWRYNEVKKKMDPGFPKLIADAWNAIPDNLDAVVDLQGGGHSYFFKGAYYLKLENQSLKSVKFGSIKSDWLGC
Chain of Macrophage metalloelastase (P39900 whole entry): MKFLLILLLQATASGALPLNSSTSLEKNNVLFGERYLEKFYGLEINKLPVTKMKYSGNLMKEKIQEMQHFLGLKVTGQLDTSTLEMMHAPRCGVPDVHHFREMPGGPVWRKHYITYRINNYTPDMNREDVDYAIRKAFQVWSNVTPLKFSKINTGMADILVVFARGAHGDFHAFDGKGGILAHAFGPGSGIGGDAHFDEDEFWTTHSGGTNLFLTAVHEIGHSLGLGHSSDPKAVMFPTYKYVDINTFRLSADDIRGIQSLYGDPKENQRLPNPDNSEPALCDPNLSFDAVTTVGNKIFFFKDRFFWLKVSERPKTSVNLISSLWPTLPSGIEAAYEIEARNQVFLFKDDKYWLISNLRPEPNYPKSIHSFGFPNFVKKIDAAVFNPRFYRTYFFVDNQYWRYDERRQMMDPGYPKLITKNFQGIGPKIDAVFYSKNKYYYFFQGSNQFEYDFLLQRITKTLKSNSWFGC
Chain of Stromelysin-1 (P08254 whole entry): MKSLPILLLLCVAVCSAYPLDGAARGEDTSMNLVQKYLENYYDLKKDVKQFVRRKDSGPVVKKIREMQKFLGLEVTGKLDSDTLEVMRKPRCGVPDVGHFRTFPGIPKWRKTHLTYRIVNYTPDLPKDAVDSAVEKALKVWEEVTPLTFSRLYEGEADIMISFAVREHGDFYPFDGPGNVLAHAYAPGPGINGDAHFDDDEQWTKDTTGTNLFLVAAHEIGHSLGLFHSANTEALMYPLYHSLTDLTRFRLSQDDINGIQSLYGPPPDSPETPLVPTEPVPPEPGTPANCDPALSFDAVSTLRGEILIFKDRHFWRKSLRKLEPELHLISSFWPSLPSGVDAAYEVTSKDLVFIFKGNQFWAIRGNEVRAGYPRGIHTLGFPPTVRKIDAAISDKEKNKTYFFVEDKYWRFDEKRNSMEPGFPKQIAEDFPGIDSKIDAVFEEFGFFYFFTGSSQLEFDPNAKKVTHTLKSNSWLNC
Chain of Albumin (P02768 whole entry): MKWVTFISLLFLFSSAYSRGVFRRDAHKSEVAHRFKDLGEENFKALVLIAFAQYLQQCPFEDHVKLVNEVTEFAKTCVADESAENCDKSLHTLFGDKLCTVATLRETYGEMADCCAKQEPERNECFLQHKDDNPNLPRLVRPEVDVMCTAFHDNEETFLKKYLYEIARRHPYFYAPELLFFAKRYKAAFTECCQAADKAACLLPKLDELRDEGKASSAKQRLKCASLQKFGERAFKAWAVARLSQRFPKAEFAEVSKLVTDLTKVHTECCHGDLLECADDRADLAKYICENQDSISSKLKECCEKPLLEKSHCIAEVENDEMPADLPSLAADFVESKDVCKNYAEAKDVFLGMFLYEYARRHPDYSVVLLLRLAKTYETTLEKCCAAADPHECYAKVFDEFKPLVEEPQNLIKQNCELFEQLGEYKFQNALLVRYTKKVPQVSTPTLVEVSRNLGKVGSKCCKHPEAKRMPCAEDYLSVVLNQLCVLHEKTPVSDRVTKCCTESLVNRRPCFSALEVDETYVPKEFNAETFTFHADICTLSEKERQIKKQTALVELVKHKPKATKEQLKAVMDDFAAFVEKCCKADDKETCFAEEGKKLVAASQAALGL

Structure (SMILES)	IC50 [1]	IC50 [2]	IC50 [3]	IC50 [4]	IC50 [5]	IC50 [6]	IC50 [8]	Drug uptake [9]	Drug uptake [11]	also measured
O=C(O)Cc1ccccc1S(=O)(=O)c1ccc(-c2ccc(NC(=O)CF)cc2)cc1	220 nM	61 nM	1500 nM	6100 nM	6800 nM	500 nM	4600 nM			Kd [7]: 10000 nM
O=C(O)Cc1ccccc1S(=O)(=O)c1ccc(-c2ccc(NC(=O)C[18F])cc2)cc1								2.4 % ID/g	11%	Drug uptake [10]: 6.1 % ID/g; Drug uptake [12]: 12.4 % ID/g
OC[C@H]1OC(O)[C@H]([18F])[C@@H](O)[C@@H]1O (some centres undefined) [FLUDEOXYGLUCOSE F 18]										Drug uptake [21]: Active; Drug uptake [22]: 4.39 % ID/g; Drug uptake [23]: Active
O=C(O)Cc1ccccc1S(=O)(=O)c1ccc(-c2ccc(F)cc2)cc1	386 nM	230 nM	3600 nM	11500 nM	67000 nM	400 nM	4800 nM			

The next lines start with results.

IC50 [1]	IC50 [2]	IC50 [3]	IC50 [4]	IC50 [5]	IC50 [6]	IC50 [8]	Drug uptake [9]	Drug uptake [11]	Structure (SMILES)	also measured
							2.5 % ID/g	11.2 % ID/g	O=C(O)Cc1ccccc1S(=O)(=O)c1ccc(-c2ccc(OCC[18F])cc2)cc1	Drug uptake [13]: Active; tissue uptake at 10 min [14]: 1.1 %ID/g; Drug uptake [15]: 1.7 % ID/g; Drug uptake [10]: 8.5 % ID/g; Drug uptake [12]: 13.1 % ID/g; Drug uptake [16]: Active; Drug uptake [17]: 1.4 % ID/g
22 nM	16 nM	107 nM	18500 nM	7100 nM	44 nM	1600 nM			O=C(O)Cc1ccccc1S(=O)(=O)c1ccc(-c2ccc(OCCF)cc2)cc1	inhibition [18]: Active; Activity [19]: Active; Activity [20]: Active; Kd [7]: 140000 nM
							4.1 % ID/g	21.6 % ID/g	CC(C)(C)OC(=O)Cc1ccccc1S(=O)(=O)c1ccc(-c2ccc(OCC[18F])cc2)cc1	
